Measurements reported in ChEMBL document CHEMBL3400013, “Synthesis and biological activity evaluation of hydrazone derivatives based on a Tröger's base skeleton” (Bioorg Med Chem, 2015).
Activity calls are given as the source filed them. The calls are words filed in the database; no cut-off is given here.

Experiments:
BJ [1] = assay: Selectivity index, ratio of IC50 for human BJ cells to IC50 for human K562-TAX cells; type: functional
Nucleic Acid [2] = assay: Binding affinity to DNA (unknown origin) assessed as DNA intercalation by UV-visible spectrophotometry in presence of Cu2+; type: nucleic-acid assay
[3] = Metal chelating activity of the compound assessed as formation of Ca2+ complex by UV-vis spectrometry; type: physicochemical
Pseudomonas aeruginosa [4] = assay: Antimicrobial activity against Pseudomonas aeruginosa CCM 395 up to 200 uM after 24 to 48 hrs by broth microdilution method; type: functional, organism-based
CCRF-CEM [5] = assay: Induction of apoptosis in human CCRF-CEM cells assessed as inhibition of RNA synthesis at IC50 after 24 hrs by propidium iodide/BrU staining by flow cytometry; type: functional; parameters: scale not given: the % may be the effect or the level left
Nucleic Acid [6] = assay: Binding affinity to DNA (unknown origin) assessed as DNA intercalation by UV-visible spectrophotometry in presence of Fe3+; type: nucleic-acid assay
HCT-116 = assay: Selectivity index, ratio of IC50 for human MRC5 cells to IC50 for human HCT116 cells; type: functional
Pseudomonas aeruginosa [7] = assay: Antimicrobial activity against multidrug-resistant Pseudomonas aeruginosa A/16575 up to 200 uM after 24 to 48 hrs by broth microdilution method; type: functional, organism-based
CCRF-CEM [8] = assay: Cell cycle arrest in human CCRF-CEM cells assessed as accumulation at G0/G1 phase at 5 times IC50 after 24 hrs by propidium iodide staining-based flow cytometry; type: functional
Procedure, shortened: (§1)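 Cells were then fixed in 70% ethanol, washed in hypotonic citrate buffer, treated with RNase (50 µg/mL) and stained with propidium iodide. Flow cytometry used a 488 nm laser. Apoptosis was scored as the percentage of particles with propidium content below G0/G1.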

Enterococcus faecalis = assay: Antimicrobial activity against Enterococcus faecalis CCM 4224 up to 200 uM after 24 to 48 hrs by broth microdilution method; type: functional, organism-based
CCRF-CEM [9] = assay: Cytostatic activity against human CCRF-CEM cells after 72 hrs by MTT assay; type: functional, cell-based
Procedure, shortened: (§2)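 Cells were seeded at 25,000–30,000 per well and pre-incubated for 24 h at 37°C in 5% CO2. Four-fold compound dilutions were added in duplicate and incubated for 72 h. MTT was added for 1–4 h, and formazan was dissolved in 10% aq SDS (pH 5.5) overnight at 37°C. OD was read at 540 nm. IC50 came from dose-response curves, mean ± SD of eight independent experiments.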

BJ [10] = assay: Selectivity index, ratio of IC50 for human BJ cells to IC50 for human p53-/- HCT116 cells; type: functional
BJ [11] = assay: Selectivity index, ratio of IC50 for human BJ cells to IC50 for human CCRF-CEM cells; type: functional; details: pooled result: one value given for 2 cell lines, strains, targets or settings
Escherichia coli [12] = assay: Antimicrobial activity against Escherichia coli CCM 3954 up to 200 uM after 24 to 48 hrs by broth microdilution method; type: functional, organism-based
CCRF-CEM [13] = assay: Cell cycle arrest in human CCRF-CEM cells assessed as accumulation at S phase at IC50 after 24 hrs by propidium iodide staining-based flow cytometry; type: functional; procedure, shortened: as §1
Nucleic Acid [14] = assay: Binding affinity to DNA (unknown origin) assessed as DNA intercalation by UV-visible spectrophotometry in presence of Co2+; type: nucleic-acid assay
[15] = Metal chelating activity of the compound assessed as formation of Co2+ complex by UV-vis spectrometry; type: physicochemical
CCRF-CEM [16] = assay: Induction of apoptosis in human CCRF-CEM cells assessed as mitotic cells at 5 times IC50 after 24 hrs by pH3Ser10+ labeling-based flow cytometry; type: functional
[17] = Metal chelating activity of the compound assessed as formation of Mg2+ complex by UV-vis spectrometry; type: physicochemical
[18] = Cytostatic activity against human CEM-DNR cells after 72 hrs by MTT assay; type: functional, cell-based; procedure, shortened: as §2
[19] = Metal chelating activity of the compound assessed as formation of Mn2+ complex by UV-vis spectrometry; type: physicochemical
[20] = Cytostatic activity against human HCT116 cells after 72 hrs by MTT assay; type: functional, cell-based; details: HCT-116, 72 h; procedure, shortened: as §2
Candida albicans = assay: Antifungal activity against Candida albicans up to 200 uM after 24 to 48 hrs by broth microdilution method; type: functional, organism-based
Staphylococcus aureus = assay: Antimicrobial activity against methicillin-resistant Staphylococcus aureus MRSA 4591 up to 200 uM after 24 to 48 hrs by broth microdilution method; type: functional, organism-based
BJ [21] = assay: Selectivity index, ratio of IC50 for human BJ cells to IC50 for human HCT116 cells; type: functional
[22] = Metal chelating activity of the compound assessed as formation of Ni2+ complex by UV-vis spectrometry; type: physicochemical
Nucleic Acid [23] = assay: Binding affinity to DNA (unknown origin) assessed as DNA intercalation by UV-visible spectrophotometry in presence of Ni2+; type: nucleic-acid assay
Escherichia coli [24] = assay: Antimicrobial activity against multidrug-resistant Escherichia coli C/16702 up to 200 uM after 24 to 48 hrs by broth microdilution method; type: functional, organism-based
[25] = Cytostatic activity against human K562-TAX cells after 72 hrs by MTT assay; type: functional, cell-based; procedure, shortened: as §2
Candida tropicalis = assay: Antifungal activity against Candida tropicalis up to 200 uM after 24 to 48 hrs by broth microdilution method; type: functional, organism-based
CCRF-CEM [26] = assay: Cell cycle arrest in human CCRF-CEM cells assessed as accumulation at G0/G1 phase at IC50 after 24 hrs by propidium iodide staining-based flow cytometry; type: functional; procedure, shortened: as §1
BJ [27] = assay: Selectivity index, ratio of IC50 for human BJ cells to IC50 for human K562 cells; type: functional
[28] = Metal chelating activity of the compound assessed as formation of Cu2+ complex by UV-vis spectrometry; type: physicochemical
Nucleic Acid [29] = assay: Binding affinity to DNA (unknown origin) assessed as DNA intercalation by UV-visible spectrophotometry; type: nucleic-acid assay
CCRF-CEM [30] = assay: Cell cycle arrest in human CCRF-CEM cells assessed as accumulation at S phase at 5 times IC50 after 24 hrs by propidium iodide staining-based flow cytometry; type: functional; procedure, shortened: as §1
Nucleic Acid [31] = assay: Binding affinity to DNA (unknown origin) assessed as DNA intercalation by UV-visible spectrophotometry in presence of Zn2+; type: nucleic-acid assay
BJ [32] = assay: Selectivity index, ratio of IC50 for human BJ cells to IC50 for human CEM-DNR cells; type: functional
[33] = Metal chelating activity of the compound assessed as formation of Cr3+ complex by UV-vis spectrometry; type: physicochemical
A549 = assay: Selectivity index, ratio of IC50 for human BJ cells to IC50 for human A549 cells; type: functional
CCRF-CEM [34] = assay: Induction of apoptosis in human CCRF-CEM cells assessed as apoptotic cells at IC50 after 24 hrs by propidium iodide staining-based flow cytometry; type: functional; procedure, shortened: as §1
CCRF-CEM [35] = assay: Induction of apoptosis in human CCRF-CEM cells assessed as mitotic cells at IC50 after 24 hrs by pH3Ser10+ labeling-based flow cytometry; type: functional
[36] = Cytostatic activity against human p53-/- HCT116 cells after 72 hrs by MTT assay; type: functional, cell-based; details: HCT-116, 72 h; procedure, shortened: as §2
[37] = Metal chelating activity of the compound assessed as formation of Zn2+ complex by UV-vis spectrometry; type: physicochemical
BJ [38] = assay: Cytostatic activity against human BJ cells after 72 hrs by MTT assay; type: ADME, cell-based; procedure, shortened: as §2
Pichia kudriavzevii = assay: Antifungal activity against Candida crusei up to 200 uM after 24 to 48 hrs by broth microdilution method; type: functional, organism-based

COC(=O)c1ccc(O)c(/C=N/NC(=O)c2ccc3c4c(ccc3c2)N2Cc3c(ccc5cc(C(=O)N/N=C/c6cc(C(=O)OC)ccc6O)ccc35)N(C4)C2)c1
Ratio IC50 (BJ [1]): 4.3
Activity (Nucleic Acid [2]): Active
Activity [3]: Not Active
Activity (Pseudomonas aeruginosa [4]): inactive
Activity (CCRF-CEM [5]): 28.66%
Activity (Nucleic Acid [6]): Active
Ratio IC50 (HCT-116): 8.9
Activity (Pseudomonas aeruginosa [7]): inactive
Activity (CCRF-CEM [8]): 31.26%
Activity (Enterococcus faecalis): inactive
IC50 (CCRF-CEM [9]): 5620 nM
Ratio IC50 (BJ [10]): 9.7
Ratio IC50 (BJ [11]): 16.3
Activity (Escherichia coli [12]): inactive
Activity (CCRF-CEM [13]): 38.54%
Activity (Nucleic Acid [14]): Active
Activity [15]: Active
Activity (CCRF-CEM [16]): 0.86%
Activity [17]: Not Active
IC50 [18]: 28.2 µM
Activity [19]: Not Active
IC50 [20]: 10.3 µM
Activity (Candida albicans): inactive
Activity (Staphylococcus aureus): inactive
Ratio IC50 (BJ [21]): 8.9
Activity [22]: Active
Activity (Nucleic Acid [23]): Active
Activity (Escherichia coli [24]): inactive
IC50 [25]: 21.2 µM
Activity (Candida tropicalis): inactive
Activity (CCRF-CEM [26]): 48.63%
Ratio IC50 (BJ [27]): 9.4
Activity [28]: Active
Activity (Nucleic Acid [29]): inactive
Activity (CCRF-CEM [30]): 55.48%
Activity (Nucleic Acid [31]): Active
Ratio IC50 (BJ [32]): 3.2
Activity [33]: Not Active
Ratio IC50 (A549): 7.7
Activity (CCRF-CEM [34]): 12.85%
Activity (CCRF-CEM [35]): 1.19%
IC50 [36]: 9.47 µM
Activity [37]: Active
IC50 (BJ [38]): 87.4 µM
Activity (Pichia kudriavzevii): inactive

O=C(N/N=C/c1nccc2ccccc12)c1ccc2c3c(ccc2c1)N1Cc2c(ccc4cc(C(=O)N/N=C/c5nccc6ccccc56)ccc24)N(C3)C1
Ratio IC50 (BJ [1]): 9.9
Activity (Nucleic Acid [2]): Active
Activity [3]: Not Active
Activity (Pseudomonas aeruginosa [4]): inactive
Activity (CCRF-CEM [5]): 44%
Activity (Nucleic Acid [6]): Active
Ratio IC50 (HCT-116): 5.7
Activity (Pseudomonas aeruginosa [7]): inactive
Activity (CCRF-CEM [8]): 46.56%
Activity (Enterococcus faecalis): inactive
IC50 (CCRF-CEM [9]): 580 nM
Ratio IC50 (BJ [10]): 4
Ratio IC50 (BJ [11]): 172
Activity (Escherichia coli [12]): inactive
Activity (CCRF-CEM [13]): 38.56%
Activity (Nucleic Acid [14]): Active
Activity [15]: Active
Activity (CCRF-CEM [16]): 1.52%
Activity [17]: Not Active
IC50 [18]: 6.29 µM
Activity [19]: Not Active
IC50 [20]: 17.7 µM
Activity (Candida albicans): inactive
Activity (Staphylococcus aureus): inactive
Ratio IC50 (BJ [21]): 5.7
Activity [22]: Active
Activity (Nucleic Acid [23]): Active
Activity (Escherichia coli [24]): inactive
IC50 [25]: 10.1 µM
Activity (Candida tropicalis): inactive
Activity (CCRF-CEM [26]): 46.09%
Ratio IC50 (BJ [27]): 121.9
Activity [28]: Active
Activity (Nucleic Acid [29]): inactive
Activity (CCRF-CEM [30]): 39.87%
Activity (Nucleic Acid [31]): Active
Ratio IC50 (BJ [32]): 15.9
Activity [33]: Not Active
Ratio IC50 (A549): 5.4
Activity (CCRF-CEM [34]): 8.4%
Activity (CCRF-CEM [35]): 1.65%
IC50 [36]: 25.3 µM
Activity [37]: Active
IC50 (BJ [38]): > 100 µM
Activity (Pichia kudriavzevii): inactive

O=C(N/N=C/c1cc(F)ccc1O)c1ccc2c3c(ccc2c1)N1Cc2c(ccc4cc(C(=O)N/N=C/c5cc(F)ccc5O)ccc24)N(C3)C1
Ratio IC50 (BJ [1]): 17.6
Activity (Nucleic Acid [2]): Active
Activity [3]: Not Active
Activity (Pseudomonas aeruginosa [4]): inactive
Activity (CCRF-CEM [5]): 63.13%
Activity (Nucleic Acid [6]): Active
Ratio IC50 (HCT-116): 64.9
Activity (Pseudomonas aeruginosa [7]): inactive
Activity (CCRF-CEM [8]): 41.1%
Activity (Enterococcus faecalis): inactive
IC50 (CCRF-CEM [9]): 1580 nM
Ratio IC50 (BJ [10]): 51
Ratio IC50 (BJ [11]): 26.3
Activity (Escherichia coli [12]): inactive
Activity (CCRF-CEM [13]): 55.45%
Activity (Nucleic Acid [14]): Active
Activity [15]: Active
Activity (CCRF-CEM [16]): 0.15%
Activity [17]: Not Active
IC50 [18]: 4.25 µM
Activity [19]: Not Active
IC50 [20]: 0.64 µM
Activity (Candida albicans): inactive
Activity (Staphylococcus aureus): inactive
Ratio IC50 (BJ [21]): 64.9
Activity [22]: Active
Activity (Nucleic Acid [23]): Active
Activity (Escherichia coli [24]): inactive
IC50 [25]: 2.36 µM
Activity (Candida tropicalis): inactive
Activity (CCRF-CEM [26]): 31.5%
Ratio IC50 (BJ [27]): 18.1
Activity [28]: Active
Activity (Nucleic Acid [29]): inactive
Activity (CCRF-CEM [30]): 42.41%
Activity (Nucleic Acid [31]): Active
Ratio IC50 (BJ [32]): 9.8
Activity [33]: Not Active
Ratio IC50 (A549): 33.6
Activity (CCRF-CEM [34]): 40.42%
Activity (CCRF-CEM [35]): 0.3%
IC50 [36]: 0.81 µM
Activity [37]: Active
IC50 (BJ [38]): 54.1 µM
Activity (Pichia kudriavzevii): inactive
